The values that follow come from ChEMBL document CHEMBL1125589, “Verapamil analogues with restricted molecular flexibility” (1991).

The species named for assay [1] is Cavia porcellus. Briefly: Percent inhibition of [Ca2+] induced contraction on K+ depolarized guinea pig aortic strips at […] concentration. The assay is classed as functional, Aorta. In a few lines:
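Guinea pig aortic strips were depolarized with K+, and contraction was induced with Ca2+. Percent inhibition of that contraction was measured with the test agent at 5·10^-4 M. Results are given as means ± SEM, n = 5-6.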

The species named for assay [2] is Cavia porcellus. Briefly: Compound was tested in vitro for chronotropic activity on isolated atria preparations of guinea pig. The assay is classed as functional.
Assay [3] is filed under the species Cavia porcellus. Briefly: Compound was tested in vitro for ionotropic activity on isolated atria preparations of guinea pig. The assay is classed as functional.
The species entered for assay [4] is Cavia porcellus. Briefly: Compound was tested in vitro for ionotropic activity on isolated atria preparations of guinea pig at 10E-6 M concentration. In kind it is functional.
The species named for assay [5] is Cavia porcellus. Briefly: Compound was tested in vitro for chronotropic activity on isolated atria preparations of guinea pig at 10E-6 M concentration. In kind it is functional. In a few lines:
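Chronotropic effect was measured on spontaneously beating isolated guinea pig right atria, with the test agent at 10^-6 M.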

Each structure is given as a SMILES string.

Regarding `COc1ccc(CCN(C)[C@H]2CC[C@](C#N)(c3ccc(OC)c(OC)c3)CC2)cc1OC`, the “Ca2+ antagonistic activity” value in assay [1] is recorded as 59%. Moreover, in assay [2], the Negative chronotropic activity stood at 65%. The compound also returned a Negative ionotropic activity in assay [3] of 52%.
The matching figures for `COc1ccc(CCN(C)[C@H]2CC[C@@](C#N)(c3ccc(OC)c(OC)c3)CC2)cc1OC`: 66%, 67% and 56%.
With `COc1ccc(CCN(C)CCCC(C#N)(c2ccc(OC)c(OC)c2)C(C)C)cc1OC` (centres undefined) [VERAPAMIL], the Negative ionotropic activity in assay [4] is recorded as 60%. In addition, the “Ca2+ antagonistic activity” value in assay [1] came out at 79%. The compound also had a Negative chronotropic activity in assay [5] of 94%.
